Measurements pooled from the literature.
Compare with care: the assays were run in different laboratories.
Cell line: HCT-116
Read-out: cell growth or viability

O=C(Nc1nnc(-c2cc3ccccc3[nH]2)s1)c1cc2c([nH]c3ccccc32)c(-c2ccc(Cl)cc2)n1
IC50 (MTT; 72 h): 5.98 µM

COc1ccc(Nc2nc(-n3nc(C)cc3C)nc(-n3nc(C)cc3C)n2)cc1
IC50 (MTT; 72 h): 3.66 µM

O=C(/C=C/c1ccc(O)c(O)c1)O[C@@H]1C[C@](O)(C(=O)O)C[C@@H](O)[C@H]1O
IC50 (WST-1; 48 h): 27.9 µM

COc1ccc(-c2nc(C(=O)Nc3nnc(-c4cc5ccccc5[nH]4)s3)cc3c2[nH]c2ccccc23)cc1
IC50 (MTT; 72 h): 4.78 µM

CC[C@H](C)C(=O)O[C@H]1CCC=C2C=C[C@H](C)[C@H](CC[C@@H]3C[C@@H](O)CC(=O)O3)[C@H]21
IC50 (SRB; 72 h): 4.57 µg/mL

COCCCOc1ccnc(COc2ccc(NC(=O)Nc3ccc(Cl)cc3)cc2)c1C
IC50 (MTT; 72 h): 9.5 µM

COc1cc(OC)c(/C=C/S(=O)(=O)Nc2ccc(OC)c(N)c2)c(OC)c1
IC50 (trypan blue; 96 h): 0.004 µM

CSc1nc(/N=C/c2cccc(O)c2)n(-c2ccc(C(=O)O)cc2)n1
IC50 (MTT): 70.1 µM

Cc1c(OCC(F)(F)F)ccnc1COc1ccc(NC(=O)Nc2cc(F)cc(F)c2)cc1
IC50 (MTT; 72 h): 52 µM

O=C(/N=C1\S/C(=C\c2ccc(Cl)cc2)C(=O)N1C1CCCCC1)c1ccc2ccccc2c1
IC50 (48 h): 9.28 µM

Cn1c(-c2nnc(NC(=O)c3cc4c([nH]c5ccccc54)c(-c4ccc(F)cc4)n3)s2)cc2ccccc21
IC50 (MTT; 72 h): 14.3 µM

COc1ccnc(COc2ccc(NC(=O)Nc3ccc(Cl)cc3)cc2)c1OC
IC50 (MTT; 72 h): 12.8 µM

Nc1ncnc2c1ncn2[C@@H]1O[C@H](CO)[C@@H](O)[C@H]1O
IC50 (WST-1; 48 h): 41.8 µM

O=c1cc(CCl)c2cc(O)ccc2o1
IC50 (MTT; 36 h): > 20 µM

COc1ccnc(COc2ccc(NC(=O)Nc3cccc(C(F)(F)F)c3)cc2)c1OC
IC50 (MTT; 72 h): 22.9 µM

Nc1nc(Oc2ccccc2)nn1-c1ccc(C(=O)O)cc1
IC50 (MTT): 61.2 µM

O=c1c(O)c(-c2ccc(O)c(O)c2)oc2cc(O)cc(O)c12
IC50 (WST-1; 48 h): 9.1 µM

COc1cc(CNC(=O)CCCC/C=C/C(C)C)ccc1OCc1cn(-c2ccc(C#N)cc2)nn1
IC50 (SRB): 10.5 µM

O=C(Nc1nnc(-c2cc3ccccc3[nH]2)s1)c1cc2c([nH]c3ccccc32)c(-c2ccc(F)cc2)n1
IC50 (MTT; 72 h): 6.22 µM

Cc1c(C)c2c(O)cc(O)cc2oc1=O
IC50 (MTT; 36 h): > 20 µM

CC(C)C[C@H](NC(=O)[C@H](Cc1ccccc1)NC(=O)c1cnccn1)B(O)O
IC50 (ATP luminescence): 0.0097 µM

COc1cc(/C=N/c2nc(SC)nn2-c2ccc(C(=O)O)cc2)ccc1O
IC50 (MTT): 61.1 µM

c1ccc(C[n+]2cn(COC3CCCCC3)c3ccccc32)cc1
IC50 (MTT; 72 h): 44.2 µM

O=C(NC(=S)NCCNC(=S)NC(=O)c1ccc2ccccc2c1)c1ccc2ccccc2c1
IC50 (48 h): 1.31 µM

COc1ccnc(COc2ccc(NC(=O)Nc3ccc(F)cc3)cc2)c1OC
IC50 (MTT; 72 h): 22.3 µM

CC1=C(O)C(=O)C=C2C1=CC=C1[C@@]2(C)CC[C@@]2(C)[C@@H]3C[C@](C)(C(=O)OCCCOc4ccccc4)CC[C@]3(C)CC[C@]12C
IC50 (MTT; 48 h): 1.34 µM

O=C(NC(=S)NCCCNC(=S)NC(=O)c1ccc2ccccc2c1)c1ccc2ccccc2c1
IC50 (48 h): 1.23 µM

O=c1cc(CCl)c2c(O)cc(O)cc2o1
IC50 (MTT; 36 h): > 20 µM

COc1ccc(O)c(/C=N/c2nc(Oc3ccccc3)nn2-c2ccc(C(=O)O)cc2)c1
IC50 (MTT): 58.5 µM

CC1CCC(OCn2c[n+](Cc3ccccc3)c3ccccc32)CC1 (centres unmarked)
IC50 (MTT; 72 h): 21.9 µM

O=C(/N=c1\scc(-c2ccccc2)n1C1CCCCC1)c1ccc2ccccc2c1
IC50 (48 h): 19.2 µM

COc1c(C)cnc(COc2ccc(NC(=O)Nc3ccc(Cl)c(C(F)(F)F)c3)cc2)c1C
IC50 (MTT; 72 h): 8.17 µM

Cc1c(NC(=O)c2ccc(C(C)(C)C)cc2)cccc1-c1cn(C)c(=O)c(Nc2ccc(C(=O)N3CCOCC3)cc2)n1
IC50: > 10 µM

CC(=O)Oc1ccc2c(CSC(C)=O)cc(=O)oc2c1
IC50 (MTT; 36 h): > 20 µM

NC(=O)NOCCCCCCCCCCCC[P+](c1ccccc1)(c1ccccc1)c1ccccc1
IC50 (imaging): 1.8 µM

O=C(O)C[C@H](O)C[C@H](O)/C=C/c1c(C2CC2)nc2ccccc2c1-c1ccc(F)cc1
IC50 (SRB; 72 h): 7.46 µg/mL

CC1=C(O)C(=O)C=C2C1=CC=C1[C@@]2(C)CC[C@@]2(C)[C@@H]3C[C@](C)(C(=O)OCCCCCCCO)CC[C@]3(C)CC[C@]12C
IC50 (MTT; 48 h): 0.93 µM

O=c1ccc2ccc(O)c(CO)c2o1
IC50 (MTT; 36 h): > 20 µM

COc1ccc(NC(=O)Nc2ccc(OCc3nccc(OC)c3OC)cc2)cc1
IC50 (MTT; 72 h): 13.1 µM

O=C(NC(=S)Nc1ccccc1)c1ccc2ccccc2c1
IC50 (48 h): 5.77 µM

CCCCCCCCCCONC(N)=O
IC50 (imaging): > 600 µM

Cc1ccc(O)c(/C=N/c2nc(Oc3ccccc3)nn2-c2ccc(C(=O)O)cc2)c1
IC50 (MTT): 74 µM

COc1cc([C@@H]2c3cc4c(cc3[C@@H](O[C@@H]3O[C@@H]5CO[C@@H](C)O[C@H]5[C@H](O)[C@H]3O)[C@H]3COC(=O)[C@H]23)OCO4)cc(OC)c1O
IC50 (MTS; 72 h): 19.3 µM

c1ccc2cc(-c3nnc(NC4CCCCC4)[nH]3)ccc2c1
IC50 (48 h): 2.53 µM

COCCCOc1ccnc(COc2ccc(NC(=O)Nc3cc(F)cc(F)c3)cc2)c1C
IC50 (MTT; 72 h): 56.6 µM

COCCCOC(=O)[C@]1(C)CC[C@]2(C)CC[C@]3(C)C4=CC=C5C(=CC(=O)C(O)=C5C)[C@]4(C)CC[C@@]3(C)[C@@H]2C1
IC50 (MTT; 48 h): 0.49 µM

CCC[C@H](Nc1nc(-c2ccc(NC(=O)NCC)c(OC)c2)ncc1C)c1cccnc1
IC50 (fluorescence; 72 h): 0.0477 µM
